Results as given in PMC3662472 (Basic research in cardiology, 2012).
Entries after “also recorded” stand apart in the source; their conditions may differ. Where two headings read alike, the source gives them in different places. Ends that are not written are not given here.

Assays:
[1] = tested on: Cx43 hemichannels (cultured pig ventricular cardiomyocytes); assay type: cell-based; conditions: Vm +70 mV, siCx43 n = 9, siCx43scr n = 6, MOCK n = 3, ***P < 0.001 siCx43 versus MOCK and siCx43scr
[2] = tested on: porcine Cx43 gene gja1 / Cx43 expression; experiment: Cx43 expression; assay type: cell-based; conditions: cultured pig ventricular cardiomyocytes
[3] = tested on: Cx43 hemichannels (pig ventricular cardiomyocytes); experiment: Unitary hemichannel currents in isolated pig left ventricular cardiomyocytes; assay type: cell-based; conditions: Vm −70 to +80 mV
Panx1 HCs = conditions: 20 μM; ref [6]; cited from earlier work
[4] = target: Cx43 hemichannels (HeLa-Cx43 cells) (Mus musculus, UniProt P23242); assay type: cell-based; conditions: for Qm (% normalized to average before peptide addition), time course: repeated Vm steps to +70 mV, n = 3; for Qm versus control / HC-mediated unitary events: concentration not given; for Qm versus control: Vm +70 mV (30 s); for Qm at steady state (reduction to, % of value before peptide): n = 5
Chain of Cx43 hemichannels (HeLa-Cx43 cells) (P23242 whole entry): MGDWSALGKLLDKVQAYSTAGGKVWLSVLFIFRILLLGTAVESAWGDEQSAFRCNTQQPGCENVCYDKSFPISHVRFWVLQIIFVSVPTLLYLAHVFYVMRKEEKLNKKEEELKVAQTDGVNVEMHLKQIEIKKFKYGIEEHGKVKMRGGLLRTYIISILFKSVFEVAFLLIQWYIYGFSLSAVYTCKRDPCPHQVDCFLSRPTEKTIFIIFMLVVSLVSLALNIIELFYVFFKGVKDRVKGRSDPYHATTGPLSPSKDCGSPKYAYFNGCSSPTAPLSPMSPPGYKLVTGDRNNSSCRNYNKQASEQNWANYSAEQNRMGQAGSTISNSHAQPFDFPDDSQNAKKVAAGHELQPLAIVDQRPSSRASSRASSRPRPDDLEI
Outline: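 HeLa cells stably express mouse Cx43 from a CMV vector and are kept in DMEM with 20 % FBS, 2 mM glutamine and 1 μg/mL puromycin. In whole-cell clamp (1–3 MΩ pipettes, pH 7.2, 50 nM Ca2+, 1 kHz filter), peptide is pre-incubated 30 min or added during recording. Qm is integrated unitary current over each step, normalized to pre-peptide or […] control. Mean ± SEM, ANOVA/Bonferroni or t test.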

[5] = scrambled peptide, Vm +70 mV, HeLa-Cx43

**Q.** Which results are given for 5′-AGAGAUACGAACAAGAGAG-3′ [siCx43^scr]?
**A.** Cx43 HC unitary current activity (Qm) [1]: no effect; effect on Cx43 expression ([2]; scrambled siRNA): no effect

**Q.** For 5′-GAAAGAGGAGGAACUCAAA-dTdT-3′ [siCx43], which “Cx43 HC unitary current activity (Qm)” value ([1]; listed as siRNA directed against Cx43) is on record?
**A.** significantly inhibited

**Q.** What about the “Cx43 expression, % of control (MOCK)” value ([2]; *P < 0.05 versus siCx43scr and MOCK) of the same compound?
**A.** 50%

**Q.** And the Cx43 expression knockdown ([2]; siRNA 24 h)?
**A.** ~ 50%

**Q.** Which results are given for CC1(C)[C@@H](OC(=O)CCC(=O)O)CC[C@]2(C)[C@H]3C(=O)C=C4[C@@H]5C[C@@](C)(C(=O)O)CC[C@]5(C)CC[C@@]4(C)[C@]3(C)CC[C@@H]12 [carbenoxolone]?
**A.** unitary current events in cardiomyocytes ([3]; 20 μM): not influenced; also recorded: not affected; unitary current events in cardiomyocytes ([3]; 20 μM, listed as Carbenoxolone): no effect; unitary current events in cardiomyocytes ([3]; 100 μM): acted inhibitory; also recorded: clearly inhibited the currents; block of Panx1 HCs (Panx1 HCs): known to block Panx1 HCs; unitary current activity ([4]; 100 μM, Vm = +70 mV, HeLa-Cx43): rapidly disappeared

**Q.** Which results are given for PSFDSRHCIVKYV [SGap26]?
**A.** inhibition of Qm at 1 mM ([4]; 1 mM, Vm +70 mV, HeLa-Cx43): strong inhibition; inhibitory effect on Qm over concentration range ([4]; concentration range at which Gap26 displayed inhibition): did not exhibit inhibitory effects; Qm (% normalized to average before peptide addition), time course [4]: around 100%; Qm versus control ([4]; scrambled peptide, HeLa-Cx43): not different from control; HC-mediated unitary events [4, 5]: did not reveal any inhibition; Qm decay over time ([4]; time course, Vm steps to +70 mV, scrambled peptide): did not cause any Qm decay

**Q.** Which IC50 [4] does the source give for SRPTEKTIFII [Gap27, SRPTEKTIFII] here?
**A.** ~161 µM

**Q.** What about the “Qm at steady state (reduction to, % of value before peptide)” value ([4]; 300 μM, Vm steps to +70 mV, **P < 0.01 versus SGap27) of the same compound?
**A.** ~ 15%

**Q.** Which results are given for TFEPIRISITK [SGap27]?
**A.** effect on Qm versus concentration ([4]; concentration dependence, Vm +70 mV, HeLa-Cx43): did not affect Qm unless it was applied at 1 mM concentration; Qm (% normalized to average before peptide addition), time course [4]: around 100%; Qm versus control ([4]; scrambled peptide, HeLa-Cx43): not different from control; HC-mediated unitary events [4, 5]: did not reveal any inhibition

**Q.** For VCYDKSFPISHVR [Gap26, VCYDKSFPISHVR], which IC50 [4] is on record?
**A.** ~81 µM

**Q.** And the “Qm at steady state (reduction to, % of value before peptide)” value ([4]; 250 μM, Vm steps −30 to +70 mV, *P < 0.05 versus SGap26)?
**A.** ~ 35%
